Assay results reported in ChEMBL document CHEMBL2177069, “Novel peptidomimetic compounds containing redox active chalcogens and quinones as potential anticancer agents” (Eur J Med Chem, 2012).

Legend:
SR = assay: Cytotoxicity against human SR cells; assay type: functional; details: for TGI: read-out: pTGI (converted)
Saccharomyces cerevisiae [1] = assay: Growth inhibition of UFD2-deficient Saccharomyces cerevisiae YDL190C mutant at 20 ug/disc after 24 to 48 hrs by agar diffusion assay; assay type: functional; details: read-out: DIZ
Procedure, shortened: (§1)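 S. cerevisiae deletion mutants or wild type grown on YPD, seeded into liquid agar medium at an optical density of 0.1. 6 mm paper discs soaked with methanolic compound solution were placed on the plates and incubated at 30 °C. Growth was checked after 1 and 2 days, and the inhibition zone diameter was recorded in mm.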

Saccharomyces cerevisiae [2] = assay: Growth inhibition of COX17-deficient Saccharomyces cerevisiae YLL009C mutant at 20 ug/disc after 24 to 48 hrs by agar diffusion assay; assay type: functional; details: read-out: DIZ; procedure, shortened: as §1
Saccharomyces cerevisiae [3] = assay: Growth inhibition of RCK1-deficient Saccharomyces cerevisiae YGL158W mutant at 20 ug/disc after 24 to 48 hrs by agar diffusion assay; assay type: functional; details: read-out: DIZ; procedure, shortened: as §1
Saccharomyces cerevisiae [4] = assay: Growth inhibition of WSC4-deficient Saccharomyces cerevisiae YHL028W mutant at 20 ug/disc 24 to 48 hrs by agar diffusion assay; assay type: functional; details: read-out: DIZ; procedure, shortened: as §1
Saccharomyces cerevisiae [5] = assay: Growth inhibition of SOD1-deficient Saccharomyces cerevisiae YJR104C mutant at 20 ug/disc after 24 to 48 hrs by agar diffusion assay; assay type: functional; details: read-out: DIZ; procedure, shortened: as §1
Saccharomyces cerevisiae [6] = assay: Growth inhibition of wild type Saccharomyces cerevisiae BY4741 at 20 ug/disc after 24 to 48 hrs by agar diffusion assay; assay type: functional; details: read-out: DIZ; procedure, shortened: as §1
[7] = Cytotoxicity against human PHF cells after 24 hrs by MTT assay; assay type: cell-based
Procedure, shortened: (§2)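 MTT assay. Cells were seeded at 50,000 cells/mL in medium with 10% fetal calf serum and grown for two days at 37 °C, 10% CO2. Serial dilutions of compound were then added for 24 h. MTT was added (final 0.5 mg/mL) for 2 h, and the formazan was pelleted, washed, dissolved in isopropanol with 0.4% HCl and read at 590 nm. IC50 is the concentration giving 50% of untreated-control absorbance, taken from dose-response curves; mean of two parallel experiments.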

HUVEC = assay: Cytotoxicity against human HUVEC cells after 24 hrs by MTT assay; assay type: cell-based; procedure, shortened: as §2
A-431 = assay: Cytotoxicity against human A431 cells after 24 hrs by MTT assay; assay type: functional, cell-based; details: A-431, 24 h; procedure, shortened: as §2
MCF7 = assay: Cytotoxicity against human MCF7 cells after 24 hrs by MTT assay; assay type: functional, cell-based; details: MCF7, 24 h; procedure, shortened: as §2
Hs-578T = assay: Cytotoxicity against human Hs578T cells; assay type: functional; details: for TGI: read-out: pTGI (converted)
PC-3 = assay: Cytotoxicity against human PC3 cells; assay type: functional; details: for TGI: read-out: pTGI (converted)
SN12C = assay: Cytotoxicity against human SN12C cells; assay type: functional; details: for TGI: read-out: pTGI (converted)
RXF 393 = assay: Cytotoxicity against human RXF393 cells; assay type: functional
CAKI-1 = assay: Cytotoxicity against human Caki1 cells; assay type: functional; details: for TGI: read-out: pTGI (converted)
ACHN = assay: Cytotoxicity against human ACHN cells; assay type: functional; details: for TGI: read-out: pTGI (converted)
OVCAR-5 = assay: Cytotoxicity against human OVCAR5 cells; assay type: functional; details: for TGI: read-out: pTGI (converted)
IGROV-1 = assay: Cytotoxicity against human IGROV1 cells; assay type: functional; details: for TGI: read-out: pTGI (converted)
UACC-62 = assay: Cytotoxicity against human UACC62 cells; assay type: functional; details: for TGI: read-out: pTGI (converted)
SK-MEL-5 = assay: Cytotoxicity against human SK-MEL-5 cells; assay type: functional; details: for TGI: read-out: pTGI (converted)
SK-MEL-28 = assay: Cytotoxicity against human SK-MEL-28 cells; assay type: functional; details: for TGI: read-out: pTGI (converted)
MDA-MB-435 = assay: Cytotoxicity against human MDA-MB-435 cells; assay type: functional; details: for TGI: read-out: pTGI (converted)
SNB-19 = assay: Cytotoxicity against human SNB19 cells; assay type: functional; details: for TGI: read-out: pTGI (converted)
SF-268 = assay: Cytotoxicity against human SF268 cells; assay type: functional; details: for TGI: read-out: pTGI (converted)
HT-29 = assay: Cytotoxicity against human HT-29 cells; assay type: functional; details: for TGI: read-out: pTGI (converted)
HCT-116 = assay: Cytotoxicity against human HCT116 cells; assay type: functional; details: for TGI: read-out: pTGI (converted)
COLO 205 = assay: Cytotoxicity against human COLO205 cells; assay type: functional; details: for CC50: read-out: pLC50 (the source's name) (converted); for TGI: read-out: pTGI (converted)
NCI-H460 = assay: Cytotoxicity against human NCI-H460 cells; assay type: functional; details: for TGI: read-out: pTGI (converted)
NCI-H226 = assay: Cytotoxicity against human NCI-H226 cells; assay type: functional; details: for CC50: read-out: pLC50 (the source's name) (converted); for TGI: read-out: pTGI (converted)
EKVX = assay: Cytotoxicity against human EKVX cells; assay type: functional; details: for TGI: read-out: pTGI (converted)
HOP-62 = assay: Cytotoxicity against human HOP62 cells; assay type: functional; details: for TGI: read-out: pTGI (converted)

Structure (SMILES): CC1=C([Se]CC(OC(=O)[C@@H](CO)NC(=O)OC(C)(C)C)C(=O)NCCCCCC(=O)OCc2ccccc2)C(=O)c2ccccc2C1=O (some centres undefined)
- GI50 (SR): 1.58 µM
- LC50 (SR): > 100 µM
- TGI (SR): 6.61 µM
- zone of inhibition at 20 µg/disc (Saccharomyces cerevisiae [1]): 0 mm
- zone of inhibition at 20 µg/disc (Saccharomyces cerevisiae [2]): 0 mm
- zone of inhibition at 20 µg/disc (Saccharomyces cerevisiae [3]): 0 mm
- zone of inhibition at 20 µg/disc (Saccharomyces cerevisiae [4]): 0 mm
- zone of inhibition at 20 µg/disc (Saccharomyces cerevisiae [5]): 17 mm
- zone of inhibition at 20 µg/disc (Saccharomyces cerevisiae [6]): 0 mm
- IC50 [7]: 27 µM
- IC50 (HUVEC): 35 µM
- IC50 (A-431): 4 µM
- IC50 (MCF7): 5 µM
- GI50 (Hs-578T): 2 µM
- LC50 (Hs-578T): > 100 µM
- TGI (Hs-578T): 4.68 µM
- GI50 (PC-3): 1.23 µM
- LC50 (PC-3): 5.37 µM
- TGI (PC-3): 2.57 µM
- GI50 (SN12C): 1.95 µM
- LC50 (SN12C): 6.61 µM
- TGI (SN12C): 3.63 µM
- GI50 (RXF 393): 2.69 µM
- LC50 (RXF 393): 6.46 µM
- TGI (RXF 393; read-out: pTGI (converted)): 4.17 µM
- GI50 (CAKI-1): 1.82 µM
- LC50 (CAKI-1): 6.03 µM
- TGI (CAKI-1): 3.31 µM
- GI50 (ACHN): 1.66 µM
- LC50 (ACHN): 5.75 µM
- TGI (ACHN): 3.09 µM
- GI50 (OVCAR-5): 2.09 µM
- LC50 (OVCAR-5): 6.31 µM
- TGI (OVCAR-5): 3.63 µM
- GI50 (IGROV-1): 1.78 µM
- LC50 (concentration killing 50% of cells) (IGROV-1): 6.31 µM
- TGI (IGROV-1): 3.39 µM
- GI50 (UACC-62): 1.7 µM
- LC50 (UACC-62): 5.62 µM
- TGI (UACC-62): 3.09 µM
- GI50 (SK-MEL-5): 1.58 µM
- LC50 (SK-MEL-5): 5.5 µM
- TGI (SK-MEL-5): 2.95 µM
- GI50 (SK-MEL-28): 1.78 µM
- LC50 (SK-MEL-28): 5.75 µM
- TGI (SK-MEL-28): 3.24 µM
- GI50 (MDA-MB-435): 1.78 µM
- LC50 (MDA-MB-435): 6.76 µM
- TGI (MDA-MB-435): 3.47 µM
- GI50 (SNB-19): 0.776 µM
- LC50 (SNB-19): 5.01 µM
- TGI (SNB-19): 2.14 µM
- GI50 (SF-268): 1.86 µM
- LC50 (SF-268): 5.75 µM
- TGI (SF-268): 3.24 µM
- GI50 (HT-29): 2.14 µM
- LC50 (HT-29): 7.24 µM
- TGI (HT-29): 3.98 µM
- GI50 (HCT-116): 1.38 µM
- LC50 (HCT-116): 5.37 µM
- TGI (HCT-116): 2.75 µM
- GI50 (COLO 205): 1.82 µM
- CC50 (COLO 205): 6.17 µM
- TGI (COLO 205): 3.31 µM
- GI50 (NCI-H460): 0.457 µM
- LC50 (NCI-H460): 5.37 µM
- TGI (NCI-H460): 1.62 µM
- GI50 (NCI-H226): 2.24 µM
- CC50 (NCI-H226): 8.71 µM
- TGI (NCI-H226): 4.37 µM
- GI50 (EKVX): 1.82 µM
- LC50 (EKVX): 8.32 µM
- TGI (EKVX): 3.89 µM
- GI50 (HOP-62): 0.417 µM
- LC50 (HOP-62): 4.79 µM
- TGI (HOP-62): 1.74 µM

Structure (SMILES): CC1=C([Se]CC(OC(=O)[C@@H](CSSC(C)(C)C)NC(=O)C(C)(C)C)C(=O)NCCCCCC(=O)OCc2ccccc2)C(=O)c2ccccc2C1=O (some centres undefined)
- GI50 (SR): 3.8 µM
- LC50 (SR): > 100 µM
- TGI (SR): 18.6 µM
- zone of inhibition at 20 µg/disc (Saccharomyces cerevisiae [1]): 0 mm
- zone of inhibition at 20 µg/disc (Saccharomyces cerevisiae [2]): 0 mm
- zone of inhibition at 20 µg/disc (Saccharomyces cerevisiae [3]): 0 mm
- zone of inhibition at 20 µg/disc (Saccharomyces cerevisiae [4]): 14 mm
- zone of inhibition at 20 µg/disc (Saccharomyces cerevisiae [5]): 12 mm
- zone of inhibition at 20 µg/disc (Saccharomyces cerevisiae [6]): 0 mm
- IC50 [7]: 4 µM
- IC50 (HUVEC): 10 µM
- IC50 (A-431): 4 µM
- IC50 (MCF7): 8 µM
- GI50 (Hs-578T): 2.19 µM
- LC50 (Hs-578T): > 100 µM
- TGI (Hs-578T): 5.5 µM
- GI50 (PC-3): 1.51 µM
- LC50 (PC-3): 8.71 µM
- TGI (PC-3): 3.63 µM
- GI50 (SN12C): 2 µM
- LC50 (SN12C): 7.59 µM
- TGI (SN12C): 3.89 µM
- GI50 (CAKI-1): 2.19 µM
- LC50 (CAKI-1): 9.33 µM
- TGI (CAKI-1): 4.57 µM
- GI50 (ACHN): 2.14 µM
- LC50 (ACHN): 14.5 µM
- TGI (ACHN): 4.9 µM
- GI50 (OVCAR-5): 2.57 µM
- LC50 (OVCAR-5): 17.4 µM
- TGI (OVCAR-5): 5.5 µM
- GI50 (IGROV-1): 1.91 µM
- LC50 (concentration killing 50% of cells) (IGROV-1): 7.08 µM
- TGI (IGROV-1): 3.63 µM
- GI50 (UACC-62): 1.95 µM
- LC50 (UACC-62): 8.13 µM
- TGI (UACC-62): 3.98 µM
- GI50 (SK-MEL-5): 1.91 µM
- LC50 (SK-MEL-5): 5.89 µM
- TGI (SK-MEL-5): 3.31 µM
- GI50 (SK-MEL-28): 1.91 µM
- LC50 (SK-MEL-28): 6.46 µM
- TGI (SK-MEL-28): 3.55 µM
- GI50 (MDA-MB-435): 2.29 µM
- LC50 (MDA-MB-435): 25.1 µM
- TGI (MDA-MB-435): 5.5 µM
- GI50 (SNB-19): 1.1 µM
- LC50 (SNB-19): 6.03 µM
- TGI (SNB-19): 2.57 µM
- GI50 (SF-268): 1.91 µM
- LC50 (SF-268): 6.46 µM
- TGI (SF-268): 3.55 µM
- GI50 (HT-29): 2.69 µM
- LC50 (HT-29): > 100 µM
- TGI (HT-29): 7.41 µM
- GI50 (HCT-116): 1.55 µM
- LC50 (HCT-116): 8.91 µM
- TGI (HCT-116): 3.72 µM
- GI50 (COLO 205): 1.82 µM
- CC50 (COLO 205): 6.76 µM
- TGI (COLO 205): 3.47 µM
- GI50 (NCI-H460): 0.631 µM
- LC50 (NCI-H460): 9.55 µM
- TGI (NCI-H460): 2.51 µM
- GI50 (NCI-H226): 2.34 µM
- CC50 (NCI-H226): 9.12 µM
- TGI (NCI-H226): 4.68 µM
- GI50 (EKVX): 2.24 µM
- LC50 (EKVX): > 100 µM
- TGI (EKVX): 5.37 µM
- GI50 (HOP-62): 1.02 µM
- LC50 (HOP-62): 9.12 µM
- TGI (HOP-62): 3.02 µM
